Measurements as given in ChEMBL document CHEMBL1156535, “Thiocarbamates as non-nucleoside HIV-1 reverse transcriptase inhibitors. Part 1: Parallel synthesis, molecular modelling and structure-activity relationship studies on O-[2-(hetero)arylethyl]-N-phenylthiocarbamates” (Bioorg Med Chem, 2008).
pEC50: −log10 of the molar value. Activity calls are given as the source filed them. No cut-off for these calls is given here.

Assays:
[1] = system: HIV-1 Y181C mutant (Human immunodeficiency virus 1); assay: Antiviral activity against HIV1 with reverse transcriptase Y181C mutation in human MT4 cells assessed as reduction of virus-induced cytopathogenicity by MTT assay; conditions: Human immunodeficiency virus 1, MT4
[2] = Selectivity index, ratio of CC50 for human MT4 cells to EC50 for HIV1; type: toxicity, cell-based; conditions: read-out: Ratio CC50/EC50
[3] = system: HIV-1 K103N/Y181C mutant (Human immunodeficiency virus 1); assay: Antiviral activity against HIV1 with reverse transcriptase K103N/Y181C mutation in human MT4 cells assessed as reduction of virus-induced cytopathogenicity by MTT assay; conditions: for pEC50: Human immunodeficiency virus 1, MT4
[4] = Cytotoxicity against human MT4 cells by MTT assay; type: cell-based
Procedure, shortened: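 Mock-infected MT-4 cells; viability by MTT method; CC50 taken as concentration reducing viability by 50%. Mean of three separate experiments, variation among triplicates under 10%.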

[5] = system: Human immunodeficiency virus 1; assay: Antiretroviral activity against HIV1 in human MT4 cells assessed as reduction in virus-induced cytopathogenicity by MTT assay; type: functional, organism-based; conditions: Human immunodeficiency virus 1, MT4
Procedure, shortened: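 MT-4 cells infected with HIV-1; MTT read-out of viability; EC50 taken as concentration giving 50% protection from virus-induced cytopathogenicity. Mean of three separate experiments, variation among triplicates under 10%.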

[6] = system: Human immunodeficiency virus 1; assay: Antiviral activity against HIV1 in human C8166 cells assessed as reduction of p24 antigen level; type: functional, organism-based; conditions: Human immunodeficiency virus 1, C8166
Procedure, shortened: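 C8166 cultures infected with HIV-1; p24 antigen levels measured; EC90 taken as dose lowering p24 by 90%.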

SMILES | pEC50 [1] | selectivity ratio [2] | pEC50 [3] | CC50 [4] [µM] | pEC50 [5] | Activity [3] | EC90 [6] [µM]
O=[N+]([O-])c1cccc(NC(=S)OCCc2ccccn2)c1 | 4.06 | 63 | 4.04 | 100 | 5.80 | – | –
O=[N+]([O-])c1ccc(NC(=S)OCCc2ccccc2)cc1 | – | > 111 | – | > 100 | 6.05 | – | –
Fc1cccc(F)c1NC(=S)OCCc1ccccn1 | – | > 2.6 | – | > 100 | 4.42 | – | –
S=C(Nc1ccc(Cl)cc1)OCCc1ccncc1 | – | < 1 | – | 70 | < 4.15 | – | –
COc1ccc(NC(=S)OCCc2ccccc2)cc1 | – | 2.1 | – | – | 4.77 | – | –
S=C(Nc1ccc(Cl)c(Cl)c1)OCCc1ccccn1 | – | 200 | – | 40 | 6.70 | – | –
Cc1ccccc1NC(=S)OCCc1ccccn1 | – | > 1.4 | – | > 100 | 4.16 | – | –
CN(C)c1ccc(NC(=S)OCCc2ccccn2)cc1 | – | < 1 | – | 60 | < 4.22 | – | –
S=C(Nc1ccc(I)cc1)OCCc1ccccn1 | – | 68 | – | 34 | 6.30 | – | –
S=C(Nc1cccc(Cl)c1)OCCc1ccccn1 | – | 34 | – | 47 | 5.85 | – | –
S=C(Nc1ccccc1)OCCc1ccccn1 | – | > 14 | – | > 100 | 5.13 | – | –
O=[N+]([O-])c1cc(NC(=S)OCCc2ccccn2)ccc1Cl | – | 410 | – | 41 | 7.00 | – | –
S=C(Nc1ccc(Br)cc1)OCCc1ccccn1 | 4.70 | 185 | – | 37 | 6.70 | inactive | –
O=[N+]([O-])c1ccc(NC(=S)OCCc2ccccn2)cc1 | – | > 143 | – | > 100 | 6.15 | – | 0.8
Cc1ccc(NC(=S)OCCc2ccccc2)cc1 | – | > 23 | – | > 100 | 5.37 | – | –
Cc1ccc(NC(=S)OCCc2ccncc2)cc1 | – | > 1.6 | – | > 100 | 4.20 | – | –
Cc1ccc(NC(=S)OCCc2ccccn2)cc1 | – | 44 | – | 75 | 5.77 | – | –
COc1ccc(NC(=S)OCCc2ccncc2)cc1 | – | < 1 | – | 59 | < 4.23 | – | –
S=C(Nc1ccc(Cl)cc1)OCCc1ccccc1 | – | > 200 | – | > 100 | 6.30 | – | –
COc1ccc(NC(=S)OCCc2ccccn2)cc1 | – | 8.6 | – | 48 | 5.25 | – | –

SMILES | pEC50 [1] | selectivity ratio [2] | pEC50 [3] | CC50 [4] [µM] | pEC50 [5] | Activity [3] | EC90 [6] [µM]
FC(F)(F)c1cc(NC(=S)OCCc2ccccn2)ccc1Cl | – | 7.6 | – | 42 | 5.26 | – | –
Fc1cccc(NC(=S)OCCc2ccccn2)c1 | – | ≥ 91 | – | ≥ 100 | 5.96 | – | –
FC(F)(F)c1ccc(NC(=S)OCCc2ccccn2)cc1 | – | 3.8 | – | 50 | 4.89 | – | –
S=C(Nc1ccc(Cl)cc1)OCCc1ccccn1 | – | 520 | – | 52 | 7.00 | – | –
S=C(NCCc1ccccn1)Nc1ccc(Br)cn1 [TROVIRDINE] | – | 3000 | – | – | – | – | 0.015
O=[N+]([O-])c1ccc(NC(=S)OCCc2ccncc2)cc1 | – | – | – | > 100 | < 4.00 | – | –
Fc1ccc(F)c(NC(=S)OCCc2ccccn2)c1 | – | > 11 | – | > 100 | 5.05 | – | –
CC(=O)c1ccc(NC(=S)OCCc2ccccn2)cc1 | – | – | – | ≥ 100 | < 4.00 | – | –
CC(C)c1ccc(NC(=S)OCCc2ccccn2)cc1 | – | < 1 | – | 45 | < 4.35 | – | –
Fc1cc(F)cc(NC(=S)OCCc2ccccn2)c1 | – | > 11 | – | > 100 | 5.05 | – | –
Cc1cccc(NC(=S)OCCc2ccccn2)c1 | – | > 13 | – | > 100 | 5.11 | – | –
CCc1ccc(NC(=S)OCCc2ccccn2)cc1 | – | 4.4 | – | 44 | 5.00 | – | –
S=C(Nc1ccc(Cl)cc1Cl)OCCc1ccccn1 | – | > 34 | – | > 100 | 5.54 | – | –
S=C(Nc1ccccc1Cl)OCCc1ccccn1 | – | > 2.3 | – | > 100 | 4.37 | – | –
O=C1Nc2ccc(Cl)cc2[C@@](C#CC2CC2)(C(F)(F)F)O1 [EFAVIRENZ] | 8.00 | – | 7.40 | – | – | – | –
N#Cc1ccc(NC(=S)OCCc2ccccn2)cc1 | – | 225 | – | 45 | 6.70 | – | –
Fc1ccc(NC(=S)OCCc2ccccn2)cc1 | – | > 83 | – | > 100 | 5.92 | – | –
S=C(Nc1ccccc1)OCCc1cccs1 | – | > 7.1 | – | > 100 | 4.85 | – | –
Cc1ccc(NC(=S)OCCc2ccccn2)cc1Cl | – | 84 | – | 59 | 6.15 | – | –
S=C(Nc1ccccc1)OCCc1ccccc1 | – | 17 | – | – | 5.22 | – | –
